Starred links: 1 amine or outer side, 2 acyl side, 3 side chain; linkers in the order of their positions; H or OH if unused. Non-standard residues stand in square brackets, D forms with d. Residues, ends and D or L forms follow the SMILES beside them. azaTyr = O=C(N(Cc1ccc(O)cc1)N[*:1])[*:2]; X1 = O=C(N(Cc1ccc(O)c(O)c1)N[*:1])[*:2]; azaPhe = O=C(N(Cc1ccccc1)N[*:1])[*:2]; X3 = CC[C@H](C)N(N[*:1])C(=O)[*:2]; X2 = O=C(O)CCN(N[*:1])C(=O)[*:2]; AzaAla = CN(N[*:1])C(=O)[*:2]; azaGly = NNC(=O)O
Assays:
[1] = biological target: Insulin receptor (Homo sapiens) (UniProt P06213); test: Inhibition of human active insulin receptor tyrosine kinase domain (amino acids 1005 to 1310) assessed as reduction in autophosphorylation at 400 uM using 1000 uM ATP and insulin by BCIP/NBT staining based colorimetry and immunoblotting
[2] = biological target: Insulin receptor (Homo sapiens) (UniProt P06213); test: Inhibition of human active insulin receptor tyrosine kinase domain (amino acids 1005 to 1310) assessed as residual autophosphorylation level at 400 uM using 1000 uM ATP and insulin by BCIP/NBT staining based colorimetry and immunoblotting
In short: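 Recombinant IRTK domain (residues 1005–1310), 200 ng/mL, incubated with 1000 µM ATP and peptide ligand in reaction buffer for 20 min at 37 °C, then quenched. Samples were resolved by denaturing 10% Bis-Tris PAGE and transferred to PVDF, which was blocked overnight in 2% BSA/TBST. Blots were probed with anti-phospho-IR/IGF1R (Tyr1158/1162/1163) and an AP-conjugated goat anti-rabbit IgG, and developed colorimetrically with BCIP/NBT.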

[3] = Retention time of the compound using 2 to 90% MeCN in H2O with 0.1% FA over 15 mins by RP-LC method; type: physicochemical; conditions: 0.25 h
[4] = biological target: Insulin receptor (Homo sapiens) (UniProt P06213); test: Stimulation of human active insulin receptor tyrosine kinase domain (amino acids 1005 to 1310) assessed as increase in autophosphorylation at 400 uM using 1000 uM ATP and insulin by BCIP/NBT staining based colorimetry and immunoblotting
[5] = Retention time of the compound using 2 to 90% MeOH in H2O with 0.1% FA over 15 mins by RP-LC method; type: physicochemical; conditions: 0.25 h
In short: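 Reversed-phase LC with UV detection at 214 nm; gradient of 2–90% MeOH in H2O containing 0.1% formic acid over 15 min; retention time in minutes.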

[6] = biological target: Insulin receptor (Homo sapiens) (UniProt P06213); test: Inhibition of IRTK (unknown origin) assessed as reduction in enzyme phosphorylation at 4 mM
[7] = biological target: Insulin receptor (Rattus norvegicus) (UniProt P15127); test: Inhibition of rat liver IRTK assessed as reduction in enzyme phosphorylation at 4 mM
Chain of Insulin receptor (Rattus norvegicus) (P15127 27-759 limits assumed): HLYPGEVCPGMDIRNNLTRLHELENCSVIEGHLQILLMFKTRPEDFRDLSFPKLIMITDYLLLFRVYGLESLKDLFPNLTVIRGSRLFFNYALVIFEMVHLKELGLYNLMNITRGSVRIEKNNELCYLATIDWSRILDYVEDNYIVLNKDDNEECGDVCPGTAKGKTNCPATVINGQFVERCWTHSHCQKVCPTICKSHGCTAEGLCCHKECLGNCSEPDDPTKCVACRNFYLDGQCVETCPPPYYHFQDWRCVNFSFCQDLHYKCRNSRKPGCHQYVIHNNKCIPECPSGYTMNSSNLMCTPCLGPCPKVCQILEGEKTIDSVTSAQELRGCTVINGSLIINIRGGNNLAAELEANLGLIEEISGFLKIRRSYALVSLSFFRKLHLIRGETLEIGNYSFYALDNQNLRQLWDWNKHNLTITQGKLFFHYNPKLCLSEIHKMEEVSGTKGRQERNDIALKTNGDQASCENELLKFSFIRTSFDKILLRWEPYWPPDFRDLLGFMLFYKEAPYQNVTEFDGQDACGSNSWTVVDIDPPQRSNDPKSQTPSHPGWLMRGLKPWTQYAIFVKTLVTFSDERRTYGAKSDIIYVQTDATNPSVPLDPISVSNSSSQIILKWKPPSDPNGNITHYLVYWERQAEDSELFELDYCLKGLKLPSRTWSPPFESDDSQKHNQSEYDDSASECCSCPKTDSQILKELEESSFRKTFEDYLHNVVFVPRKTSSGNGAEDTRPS
Chain of Insulin receptor (Rattus norvegicus) (P15127 764-1383 limits assumed): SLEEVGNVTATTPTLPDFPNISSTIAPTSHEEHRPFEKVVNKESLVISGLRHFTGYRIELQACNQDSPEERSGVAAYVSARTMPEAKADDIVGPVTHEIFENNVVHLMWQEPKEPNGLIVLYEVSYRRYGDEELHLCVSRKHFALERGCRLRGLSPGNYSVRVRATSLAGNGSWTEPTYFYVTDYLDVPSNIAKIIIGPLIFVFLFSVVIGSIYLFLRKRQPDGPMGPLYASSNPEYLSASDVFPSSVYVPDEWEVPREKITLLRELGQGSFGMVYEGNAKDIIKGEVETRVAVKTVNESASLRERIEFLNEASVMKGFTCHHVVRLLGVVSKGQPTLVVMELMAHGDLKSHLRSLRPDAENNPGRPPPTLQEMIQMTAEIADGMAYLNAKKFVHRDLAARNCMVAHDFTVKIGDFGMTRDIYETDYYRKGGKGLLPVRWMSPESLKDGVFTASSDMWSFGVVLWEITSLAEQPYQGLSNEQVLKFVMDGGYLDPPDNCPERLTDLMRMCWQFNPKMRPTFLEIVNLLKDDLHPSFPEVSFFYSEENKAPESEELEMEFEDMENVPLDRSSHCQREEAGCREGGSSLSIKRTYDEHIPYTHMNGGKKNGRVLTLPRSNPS

Chain of Insulin receptor (Homo sapiens) (P06213 28-758 limits assumed): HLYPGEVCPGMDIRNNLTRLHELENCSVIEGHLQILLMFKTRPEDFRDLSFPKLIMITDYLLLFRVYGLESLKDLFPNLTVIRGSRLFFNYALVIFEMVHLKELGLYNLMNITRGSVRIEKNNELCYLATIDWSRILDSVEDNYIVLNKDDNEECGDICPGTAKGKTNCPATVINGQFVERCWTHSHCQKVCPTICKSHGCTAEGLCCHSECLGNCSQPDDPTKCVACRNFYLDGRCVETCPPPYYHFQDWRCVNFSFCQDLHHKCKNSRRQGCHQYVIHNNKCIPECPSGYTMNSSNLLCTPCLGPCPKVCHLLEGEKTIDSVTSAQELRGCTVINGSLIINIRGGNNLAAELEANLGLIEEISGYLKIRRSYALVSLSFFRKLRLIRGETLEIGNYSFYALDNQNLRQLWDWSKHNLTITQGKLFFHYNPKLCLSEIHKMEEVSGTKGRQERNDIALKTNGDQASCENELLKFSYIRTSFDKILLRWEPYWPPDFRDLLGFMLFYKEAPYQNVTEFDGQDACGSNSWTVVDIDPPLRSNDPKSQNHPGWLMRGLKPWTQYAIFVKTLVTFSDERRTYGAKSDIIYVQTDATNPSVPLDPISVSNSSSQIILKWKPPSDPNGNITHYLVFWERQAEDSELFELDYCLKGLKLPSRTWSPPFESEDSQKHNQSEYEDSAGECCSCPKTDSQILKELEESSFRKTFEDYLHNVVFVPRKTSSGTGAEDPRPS
Chain of Insulin receptor (Homo sapiens) (P06213 763-1382 limits assumed): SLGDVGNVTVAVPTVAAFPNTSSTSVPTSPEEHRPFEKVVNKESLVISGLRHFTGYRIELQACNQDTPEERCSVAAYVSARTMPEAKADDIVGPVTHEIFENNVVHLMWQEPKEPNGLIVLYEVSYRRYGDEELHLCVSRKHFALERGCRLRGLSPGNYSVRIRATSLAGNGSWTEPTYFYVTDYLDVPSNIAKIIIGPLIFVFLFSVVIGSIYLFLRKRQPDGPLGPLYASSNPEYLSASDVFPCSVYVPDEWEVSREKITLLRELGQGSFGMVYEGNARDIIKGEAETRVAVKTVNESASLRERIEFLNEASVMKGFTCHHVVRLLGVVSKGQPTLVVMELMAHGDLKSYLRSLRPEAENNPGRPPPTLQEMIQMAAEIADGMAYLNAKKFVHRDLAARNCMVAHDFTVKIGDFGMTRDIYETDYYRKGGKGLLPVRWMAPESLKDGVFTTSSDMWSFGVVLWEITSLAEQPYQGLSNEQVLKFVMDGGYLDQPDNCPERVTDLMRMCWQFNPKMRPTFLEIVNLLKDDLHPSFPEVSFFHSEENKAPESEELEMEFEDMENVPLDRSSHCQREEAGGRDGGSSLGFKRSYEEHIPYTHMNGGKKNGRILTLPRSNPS

Compound	inhibition [1] [%]	Activity [2] [%]	Retention_time [3] [min]	Activity [4] [%]	Retention_time [5] [min]	inhibition [6] [%]	inhibition [7] [%]
CC(C)(C)c1cc(C=C(C#N)C#N)cc(Br)c1O	80	–	–	–	–	–	–
CC[C@H](C)[C@H](NC(=O)[C@H](CC(=O)O)NC(C)=O)C(=O)N[C@@H](Cc1ccc(O)cc1)C(=O)NN(CCC(=O)O)C(=O)N[C@H](C(N)=O)[C@@H](C)O (Ac-DIY[X2]T-NH2)	–	110	6.41	10	9.61	–	–
CC[C@H](C)[C@H](NC(=O)[C@H](CC(=O)O)NC(C)=O)C(=O)NN(Cc1ccc(O)c(O)c1)C(=O)N[C@@H](CCC(=O)O)C(=O)N[C@H](C(N)=O)[C@@H](C)O (Ac-DI[X1]ET-NH2)	–	128	6.33	30	8.9	–	–
CC[C@H](C)[C@H](NC(=O)[C@H](CC(=O)O)NC(C)=O)C(=O)NN(Cc1ccccc1)C(=O)N[C@@H](CCC(=O)O)C(=O)N[C@H](C(N)=O)[C@@H](C)O (Ac-DI[azaPhe]ET-NH2)	–	67	7.76	–	11.76	–	–
CC[C@H](C)[C@H](NC(=O)[C@H](CC(=O)O)NC(C)=O)C(=O)NN(Cc1ccc(O)cc1)C(=O)N[C@@H](CCC(=O)O)C(=O)N[C@H](C(N)=O)[C@@H](C)O (Ac-DI[azaTyr]ET-NH2)	50	40	6.68	–	9.95	–	–
CC(=O)N[C@@H](CC(=O)O)C(=O)NN(C)C(=O)N[C@@H](Cc1ccc(O)cc1)C(=O)N[C@@H](CCC(=O)O)C(=O)N[C@H](C(N)=O)[C@@H](C)O (Ac-D[AzaAla]YET-NH2)	–	74	5.26	–	7.42	–	–
CC[C@H](C)N(NC(=O)[C@H](CC(=O)O)NC(C)=O)C(=O)N[C@@H](Cc1ccc(O)cc1)C(=O)N[C@@H](CCC(=O)O)C(=O)N[C@H](C(N)=O)[C@@H](C)O (Ac-D[X3]YET-NH2)	–	73	5.13	–	6.97	–	–
CC(=O)N[C@@H](CC(=O)O)C(=O)NNC(=O)N[C@@H](Cc1ccc(O)cc1)C(=O)N[C@@H](CCC(=O)O)C(=O)N[C@H](C(N)=O)[C@@H](C)O (Ac-D[azaGly]YET-NH2)	–	61	5.04	–	6.99	–	–
Ac-DIFET-NH2	–	84	–	–	–	20	–
Ac-DIYET-NH2	< 10	82	–	–	–	–	80

— ChEMBL document CHEMBL3352286, “Submonomer synthesis of azapeptide ligands of the Insulin Receptor Tyrosine Kinase domain” (Bioorg Med Chem Lett, 2014)
